Here are results for 17 compounds from PubChem BioAssay.

Broadly, the viability is a read-out of living cells in per cent, often relative to untreated cells. As usually defined, the inhibition is the drop in the measured response relative to a control, in per cent.

The source made the active and inactive calls.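 How the source made its calls, unless noted: active means viability at or under a set limit in both replicates, limit being median viability minus 3 SD (cut at about 48% in these data, passing the limit was not always enough); inconclusive means at or under the limit in just one replicate; inactive means at or above the limit in both replicates.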

A short description of assay [1]: SK-BR-3 cell growth inhibitors, pilot screen, 24 h, human (AID 572;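 active means viability at or below 10% of carrier control in both of two separate runs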;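 further: compound exposure lasted between 18 and 24 h rather than exactly 24 h; 100% = carrier-treated control wells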). The note with it: SK-BR-3 viability, CellTiter-Glo luminescence, at 10 µM, stronger effect = lower value. Background: In ATP-based viability assays light output follows the ATP content of the culture.
A short description of assay [2]: HUVEC growth inhibition – cell-based, human, primary screen (AID 575;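 active means viability at or below 30% in both replicate assays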;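 further: 100% = median of untreated cell wells with 0.1% DMSO on each plate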). Conditions: HUVEC proliferation, CellTiter-Glo luminescence, 72 h; at 10 µM; stronger effect = lower value. The gist of the method:
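System: primary human umbilical vein endothelial cells; Quantity: 1250 endothelial cells in each well; Buffer or medium: supplemented EBM, 2% fetal bovine serum; Doses: one dose, 10 µM final, 0.1% DMSO; Incubation: 72 h compound incubation; Technique: ATP-based CellTiter-Glo luminescent read; Evaluation: percent of median DMSO-control luminescence; Controls: vehicle and MePR control wells.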

Assay [3] can be described thus: growth inhibitors of H69AR lung tumor, primary screen, human, duplicate replicates (AID 580).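 Further: 100% = mean luminescence of untreated wells and 0% = no signal.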 Conditions: H69AR lung tumor cells viability, ATP luminescence, 72 h; at 10 µM; stronger effect = lower value.
Assay [4] in a line: reversal of MRP1-mediated doxorubicin resistance, pilot screen, H69AR cells, doxorubicin co-treatment (AID 601;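 active means viability loss from added drug above about 55%, and viability with drug at most 40%, in both replicates, limit read from the data, passing the limit was not always enough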). Conditions: CellTiter-Glo, 72 h, at 10 µM; for differential viability (reversal): stronger effect = higher value.
A short description of assay [5]: 384-well plate pilot, post-Golgi transport modulator project, inhibition of yeast transport mutant growth (AID 636; in the data active means inhibition above about 31%). Conditions: absorbance 615 nm, about 18 h, stronger effect = higher value.
Assay [6] in a line: growth suppression of yeast trafficking mutant, preliminary HTS, modulators of trafficking downstream of Golgi apparatus project, 1536-format plate, OD 615 nm (AID 637; in the data active means inhibition above about 30%). The note with it: yeast transport mutant growth, absorbance 615 nm, 18 h; stronger effect = higher value.
The mark [7] stands for this setting: H69AR cells + 2 uM doxorubicin, measured here: viability with 2 uM doxorubicin, stronger effect = lower value.
Where [8] appears, read: H69AR cells, compound alone cytotoxicity.

On to `CCC1(C(=O)OC)NC(c2cccc(F)c2)C2C(=O)N(C)C(=O)C21` (stereo unspecified), for which the viability is 91% (inactive) in assay [1]; 96.1% (inactive) in assay [2]; 88.3% (inactive) in assay [3]; 89.8% in assay [4] (setting [7]); 88.3% in assay [4] (setting [8]). Also, the differential viability (reversal) in assay [4] (H69AR cells + 2 uM doxorubicin) is -1.59% (inactive). The results for the inhibition in assay [5] and in assay [6] were -6.08% (inactive) and 0.73% (inactive), respectively.

In the case of `Cc1ccc(S(=O)(=O)N2CCN(C(=O)CSC3CCCC3)CC2)c(C)c1`, the viability in assay [1] is 74% (inactive); in assay [2] it was 87.4% (inactive); in assay [3] it was 81.6% (inactive); in assay [4] (setting [7]), 88.8%; in assay [4] (setting [8]) it was 81.6%. For the same compound, the differential viability (reversal) in assay [4] (H69AR cells + 2 uM doxorubicin) was -7.29% (inactive). For the same compound, the inhibition in assay [5] was -9.59% (inactive); in assay [6], -5.32% (inactive).

For `COc1cccc(N2CCN(CC(=O)c3c[nH]c4ccc(OC)cc34)CC2C)c1` (stereo unspecified), the viability is 104% (inactive) in assay [1]; 83.9% (inactive) in assay [2]; 70.4% (inactive) in assay [3]; 82.1% in assay [4] (setting [7]); 70.4% in assay [4] (setting [8]). In assay [4] (H69AR cells + 2 uM doxorubicin), the differential viability (reversal) is -11.7% (inactive). In addition, the inhibition is -5.33% (inactive) in assay [5] and -1.45% (inactive) in assay [6].

`CCCCNC(=O)OCCNC(=O)NC`: the viability in assay [1] was 98% (inactive); in assay [2] it was 95.9% (inactive); in assay [3], 98.1% (inactive); in assay [4] (setting [7]), 90.7%; in assay [4] (setting [8]) it was 98.1%. Further, in assay [4] (H69AR cells + 2 uM doxorubicin), the differential viability (reversal) was 7.46% (inactive). For the same compound, the values for the inhibition in assay [5] and in assay [6] were -4.05% (inactive) and -5.45% (inactive), respectively.

For `CC1CCCc2sc3nc(NCc4ccco4)n4ncnc4c3c21` (stereo unspecified), the viability in assay [1] was 104% (inactive); in assay [2], 79.2% (inactive); in assay [3], 83.3% (inactive); in assay [4] (setting [7]), 85%; in assay [4] (setting [8]) it was 83.3%. Besides, the differential viability (reversal) in assay [4] (H69AR cells + 2 uM doxorubicin) is -1.71% (inactive). In addition, the inhibition was -3.97% (inactive) in assay [5] and 20.3% (inactive) in assay [6].

As to `Cc1cc2ccccc2c(=O)n1CC(=O)N(C)c1ccc(F)cc1`, the viability is 102% (inactive) in assay [1]; 84.2% (inactive) in assay [2]; 102% (inactive) in assay [3]; 98.9% in assay [4] (setting [7]); 102% in assay [4] (setting [8]). For the same compound, in assay [4] (H69AR cells + 2 uM doxorubicin), the differential viability (reversal) is 2.95% (inactive). For the same compound, the inhibition was -2.3% (inactive) in assay [5] and -2.73% (inactive) in assay [6].

As for `COC(=O)c1[nH]c2ccc(C)cc2c1NC(=O)CN1CCC(C)CC1`, the viability in assay [1] is 101% (inactive); in assay [2] it was 94.5% (inactive); in assay [3], 92.5% (inactive); in assay [4] (setting [7]) it was 98.6%; in assay [4] (setting [8]), 92.5%. For the same compound, the differential viability (reversal) in assay [4] (H69AR cells + 2 uM doxorubicin) is -6.15% (inactive). In addition, the inhibition was -4.27% (inactive) in assay [5] and -2.73% (inactive) in assay [6].

As for `Cc1ccc(S(=O)(=O)N2CCN(c3nc(C(C)C)c4c(c3C#N)CC(C)(C)OC4)CC2)cc1`, the viability in assay [1] was 65% (inactive); in assay [2], 111% (inactive); in assay [3] it was 79.6% (inactive); in assay [4] (setting [7]), 70%; in assay [4] (setting [8]), 79.6%. For the same compound, in assay [4] (H69AR cells + 2 uM doxorubicin), the differential viability (reversal) is 9.54% (inactive). The inhibition in assay [5] was -1.22% (inactive); in assay [6], -3.09% (inactive).

`Cc1ccccc1C(=O)NC1CCN(Cc2nnnn2CCc2ccccc2)CC1`: the viability was 124% (inactive) in assay [1]; 112% (inactive) in assay [2]; 86.8% (inactive) in assay [3]; 91.3% in assay [4] (setting [7]); 86.8% in assay [4] (setting [8]). The differential viability (reversal) in assay [4] (H69AR cells + 2 uM doxorubicin) was -4.45% (inactive). The inhibition in assay [5] is -5.19% (inactive); in assay [6], 7.05% (inactive).

Regarding `Cc1ccc(S(=O)(=O)N2CCN(C(=O)N3CCOCC3)C2c2ccc(N(C)C)cc2)cc1` (stereo unspecified), the viability is 106% (inactive) in assay [1]; 96.3% (inactive) in assay [2]; 110% (inactive) in assay [3]; 105% in assay [4] (setting [7]); 110% in assay [4] (setting [8]). Besides, the differential viability (reversal) in assay [4] (H69AR cells + 2 uM doxorubicin) was 5.79% (inactive). The inhibition was -6.03% (inactive) in assay [5] and 9.64% (inactive) in assay [6].

As to `CCc1ccccc1N1C(=O)C2CC(C)=C(C)CC2C1=O` (stereo unspecified), the viability in assay [1] was 89% (inactive); in assay [2], 104% (inactive); in assay [3], 103% (inactive); in assay [4] (setting [7]), 84.7%; in assay [4] (setting [8]) it was 103%. The differential viability (reversal) in assay [4] (H69AR cells + 2 uM doxorubicin) is 18% (inactive). Further, the inhibition in assay [5] was -5.73% (inactive); in assay [6], 0% (inactive).

As to `CCOC(=O)C1=C(C)NC(C)=C(C(=O)OC)C1c1cccc([N+](=O)[O-])c1` (stereo unspecified), the viability in assay [1] was 68% (inactive); in assay [2] it was 58% (inactive); in assay [3], 83% (inactive); in assay [4] (setting [7]), 97.7%; in assay [4] (setting [8]), 83%. For the same compound, the differential viability (reversal) in assay [4] (H69AR cells + 2 uM doxorubicin) is -14.7% (inactive). Further, the values for the inhibition in assay [5] and in assay [6] were 5.58% (inactive) and -1.17% (inactive), respectively.

On to `Cc1ccc(OCCN2CCN(C(=O)CCC(=O)Nc3nnc(C)s3)CC2)cc1`, for which the viability in assay [1] was 88% (inactive); in assay [2], 118% (inactive); in assay [3] it was 88.6% (inactive); in assay [4] (setting [7]), 91.8%; in assay [4] (setting [8]), 88.6%. The differential viability (reversal) in assay [4] (H69AR cells + 2 uM doxorubicin) was -3.2% (inactive). For the same compound, the inhibition was -7.03% (inactive) in assay [5] and 2.91% (inactive) in assay [6].

For `CCOC(=O)CSc1nnc2n1C(C)(C)Cc1ccccc1-2`, the viability in assay [1] is 110% (inactive); in assay [2] it was 111% (inactive); in assay [3] it was 101% (inactive); in assay [4] (setting [7]) it was 106%; in assay [4] (setting [8]), 101%. Moreover, in assay [4] (H69AR cells + 2 uM doxorubicin), the differential viability (reversal) was -5.61% (inactive). In addition, the values for the inhibition in assay [5] and in assay [6] were 4.32% (inactive) and -0.91% (inactive), respectively.

`Nc1nc2c(ncn2COCCO)c(=O)[nH]1`: the viability in assay [1] is 97% (inactive); in assay [2], 86.9% (inactive); in assay [3] it was 98.9% (inactive); in assay [4] (setting [7]) it was 95.5%; in assay [4] (setting [8]), 98.9%. For the same compound, the differential viability (reversal) in assay [4] (H69AR cells + 2 uM doxorubicin) is 3.38% (inactive). The inhibition in assay [5] was 0.65% (inactive); in assay [6] it was 3% (inactive).

`CN1CCN(C2=Nc3ccccc3Oc3ccc(Cl)cc32)CC1`: the viability was 80% (inactive) in assay [1]; 59.7% (inactive) in assay [2]; 73.6% (inactive) in assay [3]; 25.3% in assay [4] (setting [7]); 73.6% in assay [4] (setting [8]). For the same compound, the differential viability (reversal) in assay [4] (H69AR cells + 2 uM doxorubicin) is 48.3% (inactive). In addition, the inhibition is -3.38% (inactive) in assay [5] and -1.83% (inactive) in assay [6].

On to `CCC1CCCCN1C(=O)CSc1nnc(-c2ccco2)o1` (stereo unspecified), for which the viability in assay [1] was 126% (inactive); in assay [2], 94.4% (inactive); in assay [3] it was 85.7% (inactive); in assay [4] (setting [7]) it was 82.3%; in assay [4] (setting [8]), 85.7%. Moreover, the differential viability (reversal) in assay [4] (H69AR cells + 2 uM doxorubicin) is 3.32% (inactive). Further, the values for the inhibition in assay [5] and in assay [6] were -1.78% (inactive) and -6.45% (inactive), respectively.
